# According to ChEMBL document CHEMBL1949625, “Hydroxyl may not be indispensable for raltegravir: Design, synthesis and SAR Studies of raltegravir derivatives as HIV-1 inhibitors” (Eur J Med Chem, 2012):
# Columns and labels:
# [1] = tested on: Human immunodeficiency virus 1; assay: Antiviral activity against HIV1 harboring VSV glycoprotein-G co-transfected with luciferase gene infected in human TZM-bl cells assessed as inhibition of viral replication at 10 uM after 48 hrs by microplate luminometer based luciferase assay; type: functional; conditions: for inhibition at 10 µM: Human immunodeficiency virus 1, TZM-bl, 48 h
# Outline: (§1)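 TZM-bl cells seeded at 10^4 cells/well; next day compounds (from DMSO stocks) added, then pseudotyped virus; final DMSO 2% in all wells. Incubated 48 h at 37 °C, humidified CO2. Steady-glow substrate added directly, lysis 20 min in dark, luciferase luminescence read. AZT and MK-0518 as assay controls. Primary screen run at 10 μM.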
# [2] = tested on: Human immunodeficiency virus 1; assay: Antiviral activity against HIV1 harboring VSV glycoprotein-G co-transfected with luciferase gene infected in human TZM-bl cells assessed as inhibition of viral replication after 48 hrs by microplate luminometer based luciferase assay; type: functional, organism-based; conditions: Human immunodeficiency virus 1, TZM-bl; outline: as §1
# [3] = Cytotoxicity against human TZM-bl cells after 48 hrs by MTT assay; type: cell-based
# Outline: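 TZM-bl cells plated and incubated 18 h at 37 °C, then exposed to compounds for 48 h. MTT (5 mg/mL, 20 uL) added for 3 h at 37 °C; plates shaken 10 min at room temperature. OD550 read with 690 nm reference.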
SMILES,inhibition at 10 µM [1] [%],IC50 [2] [nM],Activity [3],inhibition (INH) [1] [%]
COc1nc(C(C)(C)NC(=O)c2nnc(C)o2)nc(C(=O)NCc2ccc(F)cc2)c1[O-].[K+],92.9,200,Non-toxic,–
COc1nc(C(C)(C)NC(=O)c2nnc(C)o2)nc(C(=O)NCc2ccc(F)cc2)c1O,–,–,Non-toxic,94.1
Cc1nnc(C(=O)NC(C)(C)c2nc(NCc3ccc(F)cc3)c(O)c(C(=O)NCc3ccc(F)cc3)n2)o1,47.5,–,Non-toxic,–
CC(=O)Oc1c(C(=O)NCc2ccc(F)cc2)nc(C(C)(C)NC(=O)c2nnc(C)o2)n(C)c1=O,95.1,1,Non-toxic,–
Cc1nnc(C(=O)NC(C)(C)c2nc(C(=O)NCc3ccc(F)cc3)c(OS(C)(=O)=O)c(=O)n2C)o1,92.7,2.4,Non-toxic,–
Cc1nnc(C(=O)NC(C)(C)c2nc(C(=O)NCc3ccc(F)cc3)c(OC(=O)c3ccccc3)c(=O)n2C)o1,100,4e-05,Non-toxic,–
Cc1cc(C)c(S(=O)(=O)Oc2c(C(=O)NCc3ccc(F)cc3)nc(C(C)(C)NC(=O)c3nnc(C)o3)n(C)c2=O)c(C)c1,94.9,0.04,Non-toxic,–
COc1nc(C(C)(C)NC(=O)c2nnc(C)o2)nc(C(=O)NCc2ccc(F)cc2)c1OC(C)=O,94.2,7.3,Non-toxic,–
COc1nc(C(C)(C)NC(=O)c2nnc(C)o2)nc(C(=O)NCc2ccc(F)cc2)c1OS(C)(=O)=O,88.3,32.8,Non-toxic,–
COc1nc(C(C)(C)NC(=O)c2nnc(C)o2)nc(C(=O)NCc2ccc(F)cc2)c1OC(=O)c1ccccc1,93.4,14.7,Non-toxic,–
COc1nc(C(C)(C)NC(=O)c2nnc(C)o2)nc(C(=O)NCc2ccc(F)cc2)c1OS(=O)(=O)c1c(C)cc(C)cc1C,79.7,1200,Non-toxic,–
CCN(CC)C(=O)C(=O)NC(C)(C)c1nc(C(=O)OC)c(OC(=O)c2ccccc2)c(=O)n1C,-2.7,–,Non-toxic,–
CCN(CC)C(=O)C(=O)NC(C)(C)c1nc(C(=O)NCc2ccc(F)cc2)c(O)c(=O)n1C,95.5,0.5,Non-toxic,–
CCN(CC)C(=O)C(=O)NC(C)(C)c1nc(C(=O)NCc2ccc(F)cc2)c(OC(C)=O)c(=O)n1C,94.2,0.062,Non-toxic,–
CCN(CC)C(=O)C(=O)NC(C)(C)c1nc(C(=O)NCc2ccc(F)cc2)c(OS(C)(=O)=O)c(=O)n1C,93.7,0.64,Non-toxic,–
CCN(CC)C(=O)C(=O)NC(C)(C)c1nc(C(=O)NCc2ccc(F)cc2)c(OC(=O)c2ccccc2)c(=O)n1C,92.8,8e-05,Non-toxic,–
CCN(CC)C(=O)C(=O)NC(C)(C)c1nc(C(=O)NCc2ccc(F)cc2)c(OS(=O)(=O)c2c(C)cc(C)cc2C)c(=O)n1C,77.7,0.3,Non-toxic,–
CCN(CC)C(=O)C(=O)NC(C)(C)c1nc(OC)c(OC(=O)c2ccccc2)c(C(=O)OC)n1,19.8,–,Non-toxic,–
CCN(CC)C(=O)C(=O)NC(C)(C)c1nc(OC)c(O)c(C(=O)NCc2ccc(F)cc2)n1,44.9,–,Non-toxic,–
CCN(CC)C(=O)C(=O)NC(C)(C)c1nc(OC)c(OC(C)=O)c(C(=O)NCc2ccc(F)cc2)n1,59.3,–,Non-toxic,–
CCN(CC)C(=O)C(=O)NC(C)(C)c1nc(OC)c(OS(C)(=O)=O)c(C(=O)NCc2ccc(F)cc2)n1,28.6,–,Non-toxic,–
CCN(CC)C(=O)C(=O)NC(C)(C)c1nc(OC)c(OC(=O)c2ccccc2)c(C(=O)NCc2ccc(F)cc2)n1,52.1,–,Non-toxic,–
CCN(CC)C(=O)C(=O)NC(C)(C)c1nc(OC)c(OS(=O)(=O)c2c(C)cc(C)cc2C)c(C(=O)NCc2ccc(F)cc2)n1,6,–,Non-toxic,–
Cc1nnc(C(=O)NC(C)(C)c2nc(C(=O)NCc3ccc(F)cc3)c(O)c(=O)n2C)o1 [RALTEGRAVIR POTASSIUM],95.1,8,–,–
Cc1cn([C@H]2C[C@H](N=[N+]=[N-])[C@@H](CO)O2)c(=O)[nH]c1=O [ZIDOVUDINE],100,–,–,–
